According to ChEMBL document CHEMBL1124568, “2,4-Diamino-5-benzylpyrimidines as antibacterial agents. 13. Some alkenyl derivatives with high in vitro activity against anaerobic organisms” (J Med Chem, 1989):
Converted amounts (≈) assume the structure as drawn.

Assays:
Dihydrofolate reductase [1] = molecular target: T1, Dihydrofolate reductase (Escherichia coli, UniProt P0ABQ4); test: Antibacterial activity against Escherichia coli DHFR
T1 sequence (P0ABQ4 whole entry): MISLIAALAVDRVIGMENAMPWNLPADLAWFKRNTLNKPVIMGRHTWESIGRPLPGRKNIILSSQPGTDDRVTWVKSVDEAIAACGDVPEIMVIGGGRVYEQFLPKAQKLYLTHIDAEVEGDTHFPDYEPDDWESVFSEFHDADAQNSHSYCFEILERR
Procedure, shortened: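 E. coli DHFR assay with 1 nM enzyme. I50 is the inhibitor concentration that halves the standard-assay velocity. […] Apparent Ki for some inhibitors was obtained by the Henderson method.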

Proteus vulgaris [2] = test: Antibacterial (Proteus vulgaris CN329) activity compared to trimethoprim.; assay type: functional
Procedure, shortened: (§1)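 Each MIC is divided by the MIC of trimethoprim run alongside. Serial dilutions were normally 0.1, 0.3, 1, 3, 10, etc., and occasionally 1, 5 and 10. For E. coli the value is the average over six strains.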

Staphylococcus aureus [3] = test: Antibacterial (Staphylococcus aureus CN491) activity compared to trimethoprim.; assay type: functional; procedure, shortened: as §1
Clostridioides difficile = test: Ratio of antibacterial (Clostridium difficile) activities compared to that of trimethoprim and metronidazole; assay type: functional
Klebsiella aerogenes [4] = test: Antibacterial (Enterobacter aerogenes 2201/86) activity compared to trimethoprim.; assay type: functional; procedure, shortened: as §1
[5] = tested on: Mycolicibacterium smegmatis; test: Antibacterial (Mycobacterium smegmatis S3254) activity compared to trimethoprim.; assay type: functional; procedure, shortened: as §1
[6] = Antibacterial (Salmonella typhi CN512) activity compared to trimethoprim.; assay type: functional, salmonella typhosa
Clostridium perfringens = test: Ratio of antibacterial (Clostridium perfringens) activities compared to that of trimethoprim and metronidazole; assay type: functional
Pasteurella multocida = test: Antibacterial (Pasteurella multocides ATCC 6587) activity compared to trimethoprim.; assay type: functional; procedure, shortened: as §1
Klebsiella pneumoniae [7] = test: Antibacterial (Klebsiella pneumoniae CN3632) activity compared to trimethoprim.; assay type: functional; procedure, shortened: as §1
Serratia marcescens = test: Antibacterial (Serratia marcescens CN2398) activity compared to trimethoprim.; assay type: functional; procedure, shortened: as §1
Dihydrofolate reductase [8] = molecular target: T2, Dihydrofolate reductase (Rattus norvegicus, UniProt Q920D2); test: In vitro inhibition of rat liver dihydrofolate reductase.; conditions: read-out: I50
T2 sequence (Q920D2 whole entry): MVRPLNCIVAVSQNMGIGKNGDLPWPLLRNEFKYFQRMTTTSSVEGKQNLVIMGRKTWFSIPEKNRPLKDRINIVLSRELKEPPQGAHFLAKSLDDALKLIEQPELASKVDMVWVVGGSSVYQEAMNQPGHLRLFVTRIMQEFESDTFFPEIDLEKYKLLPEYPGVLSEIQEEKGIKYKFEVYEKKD

Fusobacterium nucleatum = test: Ratio of antibacterial (Fusobacterium nucleatum) activities compared to that of trimethoprim and metronidazole; assay type: functional
[9] = tested on: Bacteroides thetaiotaomicron; test: Ratio of antibacterial (Bacteroides thetaiotaomicron) activities compared to that of trimethoprim and metronidazole; assay type: functional
Dihydrofolate reductase [10] = molecular target: Dihydrofolate reductase (Staphylococcus aureus, UniProt P0A017); test: Antibacterial activity against Staphylococcus aureus DHFR
Procedure, shortened: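 S. aureus (strain S8862) DHFR was partially purified by ammonium sulfate fractionation and gel filtration. The assay used 0.1 M imidazole chloride pH 6.4, 12 mM mercaptoethanol, 60 µM NADPH and 45 µM dihydrofolate at 30 °C, read at 340 nm. Enzyme, NADPH and inhibitor were preincubated 2 min before dihydrofolate was added. I50 came from % inhibition vs log[inhibitor] plots of steady-state velocities.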

Streptococcus pyogenes [11] = test: Antibacterial ([…] CN10) activity compared to trimethoprim.; assay type: functional; procedure, shortened: as §1
Escherichia coli [12] = test: Antibacterial (Escherichia coli) activity compared to trimethoprim.; assay type: functional; procedure, shortened: as §1
Phocaeicola vulgatus = test: Ratio of antibacterial (Bacteroides vulgatus) activities compared to that of trimethoprim and metronidazole; assay type: functional
Shigella flexneri = test: Antibacterial (Shigella flexneri CN6007) activity compared to trimethoprim.; assay type: functional; procedure, shortened: as §1
Salmonella = test: Ratio of antibacterial (Salmonella typhi CN512) activities of compound and trimethoprim; assay type: functional, salmonella typhosa
Dihydrofolate reductase [13] = molecular target: T1, Dihydrofolate reductase; test: In vitro inhibition of dihydrofolate reductase of Escherichia coli; conditions: read-out: I50
Procedure, shortened: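 The E. coli DHFR assay contained 1 nM enzyme, with the lower limit for I50 arbitrarily set at 2 nM. I50 was estimated from plots of % inhibition of steady-state velocity vs log inhibitor concentration.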

Escherichia coli [14] = test: Ratio of antibacterial (Escherichia coli CN314) activities of compound and trimethoprim; assay type: functional
Staphylococcus aureus [15] = test: Ratio of antibacterial (Staphylococcus aureus CN491) activities of compound and trimethoprim; assay type: functional; procedure, shortened: as §1
[16] = molecular target: Bifunctional dihydrofolate reductase-thymidylate synthase (Plasmodium berghei str. ANKA, UniProt Q27713); test: In vitro inhibition of dihydrofolate reductase of Plasmodium berghei; conditions: read-out: I50
Klebsiella pneumoniae [17] = test: Ratio of antibacterial (Klebsiella pneumoniae CN3632) activities of compound and trimethoprim; assay type: functional; procedure, shortened: as §1
Klebsiella aerogenes [18] = test: Ratio of antibacterial (Enterobacter aerogenes, 2201/86) activities of compound and trimethoprim; assay type: functional; procedure, shortened: as §1
Shigella dysenteriae [19] = test: (§2) Ratio of antibacterial (Shigella dysentariae CN513) activities of compound and trimethoprim; assay type: functional
Proteus vulgaris [20] = test: Ratio of antibacterial (Proteus vulgaris CN329) activities of compound and trimethoprim; assay type: functional; procedure, shortened: as §1
Streptococcus pyogenes [21] = test: Ratio of antibacterial (Streptococcus pyogenes CN10) activities of compound and trimethoprim
[22] = Half-life in dogs Plasma; assay type: ADME, organism-based, Canis lupus familiaris; conditions: dog
Procedure, shortened: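 Two fasted (18 h) male beagles received 5 mg/kg […] (free base), co-dosed with 5 mg/kg trimethoprim in propylene glycol. Jugular plasma was sampled from 0.17 to 24 h. Drug was extracted, separated by TLC and read by fluorescence densitometry. t1/2 came from least-squares linear regression of the postabsorption segment of the plasma curve.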

Shigella dysenteriae [23] = test: as §2

Sequence of Bifunctional dihydrofolate reductase-thymidylate synthase (Q27713 whole entry): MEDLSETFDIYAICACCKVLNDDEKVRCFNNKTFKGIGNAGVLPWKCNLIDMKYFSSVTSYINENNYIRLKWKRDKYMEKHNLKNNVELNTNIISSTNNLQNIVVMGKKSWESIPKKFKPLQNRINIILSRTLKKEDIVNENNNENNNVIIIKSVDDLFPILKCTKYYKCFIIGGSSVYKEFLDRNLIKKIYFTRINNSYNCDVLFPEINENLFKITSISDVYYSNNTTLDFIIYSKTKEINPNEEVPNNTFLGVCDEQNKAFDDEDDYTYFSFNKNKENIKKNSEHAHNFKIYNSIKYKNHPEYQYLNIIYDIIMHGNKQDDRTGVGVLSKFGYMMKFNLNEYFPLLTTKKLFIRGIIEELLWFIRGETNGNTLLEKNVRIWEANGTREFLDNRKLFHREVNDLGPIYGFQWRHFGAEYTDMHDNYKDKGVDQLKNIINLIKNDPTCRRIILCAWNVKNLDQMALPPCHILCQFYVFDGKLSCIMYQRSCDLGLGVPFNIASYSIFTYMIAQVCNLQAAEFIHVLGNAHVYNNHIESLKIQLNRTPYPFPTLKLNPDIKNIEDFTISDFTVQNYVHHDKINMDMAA
Sequence of Dihydrofolate reductase (Staphylococcus aureus, UniProt P0A017) (P0A017 whole entry): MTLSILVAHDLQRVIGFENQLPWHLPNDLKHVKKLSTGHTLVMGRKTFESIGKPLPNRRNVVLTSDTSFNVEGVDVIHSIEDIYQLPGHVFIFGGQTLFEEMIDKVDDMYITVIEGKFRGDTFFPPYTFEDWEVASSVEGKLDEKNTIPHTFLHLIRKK

SMILES | MIC (Proteus vulgaris [2]) [µg/mL] | MIC (Staphylococcus aureus [3]) [µg/mL] | MIC (Clostridioides difficile) [µg/mL] | MIC (Klebsiella aerogenes [4]) [µg/mL] | MIC [6] [µg/mL] | MIC (Clostridium perfringens) [µg/mL] | MIC (Pasteurella multocida) [µg/mL] | MIC (Klebsiella pneumoniae [7]) [µg/mL] | IC50 (Dihydrofolate reductase [8]) [nM] | MIC (Fusobacterium nucleatum) [µg/mL] | MIC (Salmonella) [µg/mL] | IC50 (Dihydrofolate reductase [13]) [nM] | MIC (Escherichia coli [14]) [µg/mL] | MIC (Staphylococcus aureus [15]) [µg/mL] | IC50 [16] [nM] | MIC (Klebsiella pneumoniae [17]) [µg/mL] | MIC (Klebsiella aerogenes [18]) [µg/mL] | MIC (Shigella dysenteriae [19]) [µg/mL] | MIC (Proteus vulgaris [20]) [µg/mL] | MIC (Streptococcus pyogenes [21]) [µg/mL] | other results
CCCc1cc(Cc2cnc(N)nc2N)cc(CCC)c1O |  |  |  |  |  |  |  |  |  |  |  |  |  |  |  |  |  |  |  |  | Ki (Dihydrofolate reductase [1]): 1.7 nM
C=CCc1cc(Cc2cnc(N)nc2N)cc(CC=C)c1OC | 100 (≈ 322 µM) | 5 (≈ 16.1 µM) | > 25 | 100 (≈ 322 µM) | 100 (≈ 322 µM) | 25 | 20 (≈ 64.4 µM) | > 10 | 18000 | 0.8 |  |  |  |  |  |  |  |  |  |  | MIC [5]: 10 µg/mL (≈ 32.2 µM); MIC (Serratia marcescens): > 10 µg/mL; MIC [9]: 0.2 µg/mL; Ki (Dihydrofolate reductase [10]): 2.1 nM; MIC (Streptococcus pyogenes [11]): 1 µg/mL (≈ 3.22 µM); MIC (Escherichia coli [12]): 72 µg/mL (≈ 232 µM); MIC (Phocaeicola vulgatus): 0.2 µg/mL; MIC (Shigella flexneri): 100 µg/mL (≈ 322 µM)
CCCc1cc(Cc2cnc(N)nc2N)cc2c1OC(C)(C)C2 |  |  |  |  |  |  |  |  | 9900 |  | 300 | 280 | 100 | 3 | 240 | 100 | 100 | 300 | 100 | 3 | 
CCc1cc(Cc2cnc(N)nc2N)cc2c1OC(C)C2 (stereo unspecified) |  |  |  |  |  |  |  |  | 11000 |  | 30 | 19 | 30 | 1 | 100 | 30 | 30 | 30 | 30 | 1 | 
C=CCc1cc(Cc2cnc(N)nc2N)cc(CCC)c1OC | > 50 | 1 (≈ 3.2 µM) | 25 | 100 (≈ 320 µM) | 100 (≈ 320 µM) | 12.5 | 10 (≈ 32 µM) | 100 (≈ 320 µM) | 15000 | 0.8 |  |  |  |  |  |  |  |  |  |  | Ki (Dihydrofolate reductase [1]): 1.6 nM; MIC [5]: 0.5 µg/mL (≈ 1.6 µM); MIC (Serratia marcescens): > 10 µg/mL; MIC [9]: 0.1 µg/mL; MIC (Streptococcus pyogenes [11]): 2 µg/mL (≈ 6.4 µM); MIC (Escherichia coli [12]): 38 µg/mL (≈ 122 µM); MIC (Phocaeicola vulgatus): 0.2 µg/mL; MIC (Shigella flexneri): 100 µg/mL (≈ 320 µM)
CCCc1cc(Cc2cnc(N)nc2N)cc2c1OC(C)C2 (stereo unspecified) |  |  |  |  |  |  |  |  | 6250 |  | 100 | 21 | 30 | 1 | 93 | 100 | 100 | 30 | 30 | 1 | 
CCCc1cc(Cc2cnc(N)nc2N)cc2c1OC(C)C2C (stereo unspecified) |  |  |  |  |  |  |  |  | 2040 |  | 100 | 13 | 30 | 1 | 12 | 100 | 30 | 100 | 100 | 1 | 
COc1cc(Cc2cnc(N)nc2N)cc(OC)c1OC [TRIMETHOPRIM] | 1 (≈ 3.44 µM) | 1 (≈ 3.44 µM) | > 25 | 1 (≈ 3.44 µM) | 1 (≈ 3.44 µM) | > 25 | 1 (≈ 3.44 µM) | 1 (≈ 3.44 µM) |  | 0.8 |  |  |  |  |  |  |  |  |  |  | MIC [9]: 12.5 µg/mL; MIC (Streptococcus pyogenes [11]): 1 µg/mL (≈ 3.44 µM); MIC (Escherichia coli [12]): 1 µg/mL (≈ 3.44 µM); MIC (Phocaeicola vulgatus): 6.2 µg/mL; half-life [22]: 3.44 h; MIC (Shigella dysenteriae [23]): 1 µg/mL
